Source: ChEMBL document CHEMBL1148035, “Isolation of bioactive and other oxoaporphine alkaloids from two annonaceous plants, Xylopia aethiopica and Miliusa cf. banacea” (J Nat Prod, 1994)

Tests used:
Saccharomyces cerevisiae [1] = test: DNA damaging activity against rad 52 DNA repair gene/topoisomerase 1 deficient Saccharomyces cerevisiae mutant assessed as drug level required to produce 12 mm zone of inhibition well after 48 hrs; assay type: functional
Procedure, shortened: (§1)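 Yeast agar-well diffusion assay: test material in a 100 μl well, incubated 48 h at 37°. IC12 is the concentration in μg/ml giving a 12 mm diameter zone of inhibition around the well. Reported values are averages of 2 or 3 determinations.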

[2] = target: DNA topoisomerase 2-alpha (Homo sapiens, UniProt P11388); test: Inhibition of DNA topoisomerase 2 assessed as bacteriophage P4 DNA unknotting after 30 mins
DNA topoisomerase 2-alpha, sequence (P11388 whole entry): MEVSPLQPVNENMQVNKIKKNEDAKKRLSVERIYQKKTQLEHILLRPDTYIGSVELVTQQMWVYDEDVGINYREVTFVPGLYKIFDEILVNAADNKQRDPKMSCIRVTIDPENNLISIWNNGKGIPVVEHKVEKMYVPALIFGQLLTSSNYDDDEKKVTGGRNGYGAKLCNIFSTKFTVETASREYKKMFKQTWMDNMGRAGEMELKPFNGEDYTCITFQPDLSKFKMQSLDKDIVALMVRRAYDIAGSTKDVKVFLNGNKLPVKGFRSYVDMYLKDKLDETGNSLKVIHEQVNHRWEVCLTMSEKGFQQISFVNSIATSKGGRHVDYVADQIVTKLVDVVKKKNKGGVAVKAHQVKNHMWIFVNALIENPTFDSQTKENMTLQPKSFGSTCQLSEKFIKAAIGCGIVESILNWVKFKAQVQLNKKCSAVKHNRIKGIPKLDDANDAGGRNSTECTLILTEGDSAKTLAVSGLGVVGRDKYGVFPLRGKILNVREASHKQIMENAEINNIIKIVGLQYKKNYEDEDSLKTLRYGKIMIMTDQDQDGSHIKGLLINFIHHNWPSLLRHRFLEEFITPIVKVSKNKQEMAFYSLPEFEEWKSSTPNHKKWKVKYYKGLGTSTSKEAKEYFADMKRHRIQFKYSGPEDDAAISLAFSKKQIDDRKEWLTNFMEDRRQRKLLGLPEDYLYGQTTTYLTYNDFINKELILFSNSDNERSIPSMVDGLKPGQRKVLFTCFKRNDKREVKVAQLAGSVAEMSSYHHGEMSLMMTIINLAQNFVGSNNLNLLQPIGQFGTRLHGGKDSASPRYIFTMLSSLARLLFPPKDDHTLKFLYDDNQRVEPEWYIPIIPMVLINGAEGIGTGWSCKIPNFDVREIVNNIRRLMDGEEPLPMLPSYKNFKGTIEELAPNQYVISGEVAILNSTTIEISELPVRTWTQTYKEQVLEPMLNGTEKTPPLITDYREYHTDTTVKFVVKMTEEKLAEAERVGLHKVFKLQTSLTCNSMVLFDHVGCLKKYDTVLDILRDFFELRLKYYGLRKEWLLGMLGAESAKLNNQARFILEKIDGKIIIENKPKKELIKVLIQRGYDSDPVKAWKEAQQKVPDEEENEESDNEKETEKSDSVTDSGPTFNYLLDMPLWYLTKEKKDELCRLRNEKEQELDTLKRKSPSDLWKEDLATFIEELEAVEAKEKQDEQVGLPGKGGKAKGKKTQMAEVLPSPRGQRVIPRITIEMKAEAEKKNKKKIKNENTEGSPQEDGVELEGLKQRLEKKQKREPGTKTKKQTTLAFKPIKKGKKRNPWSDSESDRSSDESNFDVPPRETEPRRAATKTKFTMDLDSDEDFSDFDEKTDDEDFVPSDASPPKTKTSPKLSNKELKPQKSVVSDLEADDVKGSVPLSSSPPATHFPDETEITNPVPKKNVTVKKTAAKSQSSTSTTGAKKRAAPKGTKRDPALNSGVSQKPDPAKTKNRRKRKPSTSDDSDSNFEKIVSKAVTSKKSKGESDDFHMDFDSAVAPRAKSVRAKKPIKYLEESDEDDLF

Saccharomyces cerevisiae [3] = test: DNA damaging activity against rad 52 DNA repair gene deficient Saccharomyces cerevisiae mutant assessed as drug level required to produce 12 mm zone of inhibition after 48 hrs; assay type: functional; procedure, shortened: as §1
Saccharomyces cerevisiae [4] = test: DNA damaging activity against rad 6 DNA repair gene deficient Saccharomyces cerevisiae mutant assessed as drug level required to produce 12 mm zone of inhibition well after 48 hrs; assay type: functional; procedure, shortened: as §1
Saccharomyces cerevisiae [5] = test: DNA damaging activity against wild type Saccharomyces cerevisiae expressing rad DNA repair gene assessed as drug level required to produce 12 mm zone of inhibition after 48 hrs; assay type: functional; procedure, shortened: as §1
Saccharomyces cerevisiae [6] = test: Antifungal activity against rad 6 DNA repair gene deficient Saccharomyces cerevisiae mutant at 500 ug/ml; assay type: functional; settings: read-out: IZ
Procedure, shortened: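 Yeast well-diffusion assay against the rad 6 DNA-repair-deficient Saccharomyces cerevisiae strain. Sample is applied at the stated concentration (μg/ml) to a 100 μl well. Plates are incubated 48 h at 37°. Read-out is the diameter of the zone of inhibition, in mm.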

IC50 [2] [µM] | Structure (SMILES) | Activity (Saccharomyces cerevisiae [1]) [µg/mL] | Activity (Saccharomyces cerevisiae [3]) [µg/mL] | Activity (Saccharomyces cerevisiae [4]) [µg/mL] | Activity (Saccharomyces cerevisiae [5]) [µg/mL] | zone of inhibition at 500 µg/mL (Saccharomyces cerevisiae [6]) [mm]
81.9 | COc1ccc2c(c1)-c1c3c(cc4ccnc(c14)C2=O)OCO3 | 113 | 214 |  |  | 
42.9 | O=C1c2ccc(O)cc2-c2c3c(cc4ccnc1c24)OCO3 | 72 | 295 |  |  | 
 | CC[C@@]1(O)C(=O)OCc2c1cc1n(c2=O)Cc2cc3ccccc3nc2-1 [CAMPTOTHECIN] | >20 | 0.6 | 8.7 |  | 
 | COc1c(OC)c2c3c(nccc3c1OC)C(=O)c1ccccc1-2 [HOMOMOSCHATOLINE] | >500 | >500 | >500 |  | 
 | O=C1c2ccccc2-c2c3c(cc4ccnc1c24)OCO3 [LIRIODENINE] |  | 16.7 |  | 500 | 15
 | COc1cc2ccnc3c2c(c1OC)-c1ccccc1C3=O [LYSICAMINE] | 390 | 300 | >500 |  | 
 | COc1cc2c(cc1OC)-c1c(OC)c(OC)cc3ccnc(c13)C2=O [OXOGLAUCINE] | >500 | >500 | >500 | >500 | 
 | COc1c(OC)c2c3c(nccc3c1OC)C(=O)c1cc3c(cc1-2)OCO3 [OXOPHOEBINE] | 2.6 | 6.4 | 4.7 | >500 | 
 | COC1=C(N)C(=O)c2nc(-c3nc(C(=O)O)c(C)c(-c4ccc(OC)c(OC)c4O)c3N)ccc2C1=O [STREPTONIGRIN] | <0.4 | 0.4 | 2.4 |  | 
